Compound activity: PubChem BioAssay, several laboratories
Sampled rows, rich in hits. Any-hit rate of the full collection: about 2.6%.
SENP8 block-1: SENP8 protease inhibition; hit rate 1.2% among 330,000; purified SENP8, Z-RLRGG-aminoluciferin cleavage, luminescence; AID 2540; inhibition, % at 10 µM; in the data active = inhibition above about 50%
Platelet DG rel: modulates dense granule release in human platelets. human platelet-rich plasma, SFLLRN dense granule ATP release, luminescence. inhibition, %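 (compounds screened at 7.5 µM in platelet-rich plasma)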. hit rate 0.22% among 300,000. AID 1663;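 active = mean replicate score, as percent of positive control, at or above 50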
SENP1 inh: blocks the human SENP1 SUMO protease catalytic domain | inhibition, % at 10 µM | hit rate 0.21% among 360,000 | AID 624204 | recombinant SENP1 catalytic domain, CyPet-SUMO1-YPet FRET cleavage | Q9P0U3;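 active = inhibition at least 30% at 10 µM, raw YFP signal under a set limit, fluorescence ratio 0.5 to 1.5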;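 also: 0% = enzyme with DMSO and 100% = no enzyme wells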
Target sequence (Q9P0U3 419-644 limits assumed): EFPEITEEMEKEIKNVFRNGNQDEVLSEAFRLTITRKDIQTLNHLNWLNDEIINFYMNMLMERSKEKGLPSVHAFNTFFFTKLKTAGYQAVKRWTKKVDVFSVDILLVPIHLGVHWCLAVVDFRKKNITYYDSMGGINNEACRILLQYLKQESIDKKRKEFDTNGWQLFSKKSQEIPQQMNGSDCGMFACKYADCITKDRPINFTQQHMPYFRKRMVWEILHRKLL
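System: Recombinant human SENP1 catalytic domain, His6-tagged | Incubation: Enzyme reaction for 50 min at room temperature, dark | Medium: Tris pH 8 with BME, BSA, NP40 and catalase | Also added: 25 nM SUMO1 FRET substrate | Compound: 10 µM single point, 0.5% DMSO | Measured by: FRET fluorescence in CFP and YFP emission channels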
SENP6 inh: SENP6 protease inhibition; Q9GZR1; Recombinant SENP6 catalytic domain, aminoluciferin luminescence; inhibition, % at 10 µM; hit rate 1.8% among 330,000;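 active = inhibition above about 50% at the single tested dose, limit read from the data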;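 also: plate controls were DMSO wells with enzyme for no effect and DMSO wells lacking enzyme for full effect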
SENP7 inh: blocks the human protease SENP7; Q9BQF6; hit rate 1.5% among 330,000; recombinant SENP7, Z-RLRGG-aminoluciferin luminescence, 40 min; inhibition, % at 5 µM;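 active = inhibition above about 50% at the single test dose, limit read from the data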;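 also: plate controls were DMSO with enzyme for no effect and no enzyme buffer wells for full effect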
SENP8 block-2: SENP8 (human) protease inhibition. inhibition, % at 20 µM. recombinant SENP8, Nedd8 substrate fluorescence. hit rate 0.64% among 360,000. Q96LD8; in the data active = inhibition mostly above about 40%, no sharp cut-off; inactive = mostly below about 27%
SENP8 conf: human SENP8 inhibition, confirmed. AID 488912. hit rate 40% among 6,200. shares compounds with SENP7 inh. inhibition, % at 12.5 µM. Recombinant SENP8, Z-RLRGG-aminoluciferin luminescence, 60 min;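 active = mean inhibition across replicates above about 50%, limit read from the data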
SENP6 confirm: confirmation of human SENP6 protease inhibitors; shares compounds with SENP7 inh; recombinant SENP6, Z-RLRGG-aminoluciferin luminescence; inhibition, % at 12.5 µM; hit rate 58% among 6,200; AID 488915
SENP7 conf: confirmation of human SENP7 protease inhibitors. shares compounds with SENP7 inh. recombinant SENP7, Z-RLRGG-aminoluciferin luminescence, 40 min. inhibition, % at 12.5 µM. hit rate 69% among 6,200
Casp3 select: caspase-3 inhibition (SENP selectivity assay) | shares compounds with SENP7 inh | purified caspase-3, Z-DEVD-aminoluciferin luminescence, 60 min | inhibition, % at 12.5 µM | hit rate 60% among 6,200;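 active = mean inhibition above about 50%, limit read from the data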;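 also: plate controls were enzyme with DMSO for no effect and wells without caspase-3 for full effect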
Target sequence (P42574 28-227 limits assumed): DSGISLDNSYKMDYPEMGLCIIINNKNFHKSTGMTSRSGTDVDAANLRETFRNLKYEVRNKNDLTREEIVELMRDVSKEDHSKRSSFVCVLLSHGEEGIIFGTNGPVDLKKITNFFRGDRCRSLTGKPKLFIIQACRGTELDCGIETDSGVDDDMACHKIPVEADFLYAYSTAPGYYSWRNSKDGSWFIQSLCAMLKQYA
SENP luc ctr: luminescence interference (SENP counter-screen). shares compounds with SENP7 inh. Pre-incubated SENP8/Z-RLRGG-aminoluciferin, luciferase luminescence interference. inhibition, % at 12.5 µM. hit rate 39% among 6,200. AID 488919;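 active = mean inhibition above about 50% when retested at one dose, limit read from the data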;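 also: plate controls were DMSO wells with completed reaction for no effect and substrate without enzyme for full effect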
An asterisk follows results filed as active; / = no result shown.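 The calls were made as follows, unless noted: active = mean inhibition above about 50% in the one-dose retest (limit read from the data); inactive = the rest.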

SMILES	SENP8 block-1	Platelet DG rel	SENP1 inh	SENP6 inh	SENP7 inh	SENP8 block-2	SENP8 conf	SENP6 confirm	SENP7 conf	Casp3 select	SENP luc ctr
COc1ccc(CNC(=O)CN2C(=O)CCSc3ccc(S(=O)(=O)N4CCCC4)cc32)cc1	6	-22	4	14	0	10	/	/	/	/	/
C/C=C/c1ccc(O)c(OC)c1	-16	/	0	-10	-18	17	/	/	/	/	/
CC(C)(C)c1ccc(C(=O)N2CCC2(C)C(=O)Nc2cccc3ncccc23)cc1 (centres undefined)	/	/	-1	/	/	-280	/	/	/	/	/
CC(=Nc1ccc(C)cc1C)c1sc2ccccc2c1O	65*	9	-27	78*	66*	-25	71*	80*	91*	60*	17
C(/C=C/c1ccccc1)=N/N1CCN(c2ccccc2)CC1	-12	3	1	14	61*	24	12	12	25	39	12
O=C(Nc1ccc2c(c1)OCO2)c1cccc(F)c1	46	2	1	79*	76*	13	54*	54*	87*	82*	70*
COc1cc(C)c2sc3ccccc3c(=O)c2c1NCCN(C)C	/	/	-42	/	/	21	/	/	/	/	/
O=c1oc2ccccc2cc1-c1nnc(-c2cccc(Br)c2)o1	-16	7	-2	2	43	-286	/	/	/	/	/
COc1ccc(C(C)(O)c2nc(-c3cccc(C(F)(F)F)c3)cs2)cc1 (centres undefined)	/	/	0	/	/	-5	/	/	/	/	/
COc1ccc(C(=O)Nc2ccc(C)cn2)c(OC)c1	90*	25	1	90*	94*	10	93*	92*	100*	94*	91*
COc1ccccc1N=C(C)C1=C(O)CSC1=O	-6	0	-18	-10	9	28	/	/	/	/	/
CCc1nc2ccc(C(=O)NCCCN3CCCC3=O)cn2c1N(C)Cc1ccc(OC)cc1	/	/	1	/	/	-4	/	/	/	/	/
O=C(COC(=O)c1cc(S(=O)(=O)N2CCOCC2)ccc1Cl)NCc1ccc2c(c1)OCO2	4	/	1	2	5	1	/	/	/	/	/
Cc1noc(C)c1CSCC(=O)N(C)CC(=O)Nc1ccc(F)c(F)c1F	3	2	1	-6	4	1	/	/	/	/	/
O=C(NCc1ccco1)c1nc2ccccc2s1	-6	-3	1	14	-2	24	/	/	/	/	/
CCCCCN1C=CC(=C2C(=O)c3ccccc3C2=O)C=C1	96*	42	28	96*	97*	24	94*	96*	100*	96*	46
OCCCCNc1cccc2ccccc12	45	10	-7	63*	-6	-309	2	20	3	-1	-4
CCOC(=O)c1csc(-c2ccc(OC)c(OC)c2)n1	-7	0	-1	-6	-4	-6	/	/	/	/	/
CS(=O)(=O)Nc1ccc(C(=O)Nc2ccc3ccccc3c2)cc1	-1	-2	1	37	58*	1	4	1	65*	48	25
c1ccc2c(c1)oc1c(Nc3ccc4c(c3)OCO4)ncnc12	13	1	-11	13	59*	-187	-9	4	10	19	7
O=C(CC(Nc1ccc(Cl)cc1Cl)C(=O)O)c1ccccc1 (centres undefined)	-2	-16	3	-14	-5	26	/	/	/	/	/
Oc1cc(Br)ccc1C=Nc1ccc(N2CCCCC2)cc1	35	2	63	11	53*	22	15	26	2	48	0
